Assay [1] addresses T1, Neutrophil elastase (Homo sapiens) (UniProt P08246).
T1 sequence (whole entry): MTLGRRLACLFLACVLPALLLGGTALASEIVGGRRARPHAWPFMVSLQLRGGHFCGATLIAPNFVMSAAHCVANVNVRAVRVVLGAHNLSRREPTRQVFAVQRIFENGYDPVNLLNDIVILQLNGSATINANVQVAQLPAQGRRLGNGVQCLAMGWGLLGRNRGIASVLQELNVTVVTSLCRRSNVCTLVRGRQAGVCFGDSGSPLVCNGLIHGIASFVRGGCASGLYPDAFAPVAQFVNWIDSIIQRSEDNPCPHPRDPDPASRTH
The experiment in a line: Inactivation of human leukocyte (neutrophil) elastase(HLE)(HNE) as rate constant. Summed up: (§1)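 HNE (0.1–2.0 μM) in 0.1 M Hepes, 0.5 M NaCl, pH 7.5, 25 °C, was incubated with inhibitor added from Me2SO (final 8–12% v/v). Timed aliquots were diluted 40–200-fold into MeO-Suc-Ala-Ala-Pro-Val-NA (0.1–0.125 mM), and residual activity was read at 410 nm. kobs came from ln(vt/v0) vs time and is reported as kobs/[I]. Very fast cases are lower limits.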

The target in assay [2] is Pancreatic elastase (Sus scrofa) (UniProt P08419+P00772). The experiment in a line: Inactivation of porcine pancreatic elastase (PPE) expressed as rate constant. The format is functional. In a few lines:
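PPE (0.1–2.0 μM) was incubated with inhibitor in 0.1 M Hepes, 0.5 M NaCl, pH 7.5, at 25 °C; inhibitor was added in Me2SO to a final 8–12% v/v. Aliquots taken over time were diluted 40–200-fold into Suc-Ala-Ala-Ala-NA (0.6–1.2 mM), with 4-nitroanilide release followed at 410 nm. First-order kobs came from ln(vt/v0) vs time and is given as kobs/[I].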

For assay [3], the system named is Pancreatic elastase (Sus scrofa). Put plainly: Compound was tested for the inactivation of porcine pancreatic elastase(PPE) expressed as rate constant.
Assay [4] deals with T1, Neutrophil elastase (Homo sapiens). The experiment in a line: Inactivation of human leukocyte (neutrophil) elastase (HLE)(HNE) as rate constant. The format is functional. In a few lines: as §1
For assay [5] the target is unchanged. The experiment in a line: Compound was tested for the inactivation of human leukocyte (neutrophil) elastase(HLE)(HNE) expressed as rate constant. The format is functional. In a few lines:
as §1

Structures are written as SMILES.

The compound `COc1oc(=O)c2cc(NC(=O)Oc3ccccc3)ccc2c1Cl` displayed a k obs / 1 in assay [1] of 13000 M⁻¹ s⁻¹. For the same compound, in assay [2], the second-order inactivation rate constant (kobs/[I]) came out at 850 M⁻¹ s⁻¹. The compound further had a [I] in assay [3] of 8.8 µM.
The compound `COc1oc(=O)c2cc(NC(=O)c3ccccc3C(=O)O)ccc2c1Cl` registered a kobs/[I] (second-order inactivation rate constant) in assay [4] of 52000 M⁻¹ s⁻¹. In assay [2], the second-order inactivation rate constant (kobs/[I]) stood at 2700 M⁻¹ s⁻¹.
`COc1oc(=O)c2cc(NC(=O)OCc3ccccc3)ccc2c1Cl` had a kobs/[I] (second-order inactivation rate constant) in assay [4] of 71000 M⁻¹ s⁻¹. The compound further registered a second-order inactivation rate constant (kobs/[I]) in assay [2] of 260 M⁻¹ s⁻¹.
In assay [4], `COC(=O)CCCC(=O)Nc1ccc2c(Cl)c(OC)oc(=O)c2c1` came in with a kobs/[I] (second-order inactivation rate constant) of 54000 M⁻¹ s⁻¹. This compound also came in with a second-order inactivation rate constant (kobs/[I]) in assay [2] of 2800 M⁻¹ s⁻¹.
Consider `COc1oc(=O)c2cc(NC(=O)OCC3c4ccccc4-c4ccccc43)ccc2c1Cl`, for which the k obs / 1 in assay [5] was 10000 M⁻¹ s⁻¹. Also, the second-order inactivation rate constant (kobs/[I]) in assay [2] amounted to 20 M⁻¹ s⁻¹. For the same compound, the [I] in assay [3] was found to be 600 µM.
As for `COc1oc(=O)c2cc(NC(=O)C(CC(C)C)NS(=O)(=O)c3ccc(C)cc3)ccc2c1Cl` (centres undefined), the kobs/[I] (second-order inactivation rate constant) in assay [4] was determined as 54000 M⁻¹ s⁻¹. In assay [2], this compound displayed a second-order inactivation rate constant (kobs/[I]) of 6300 M⁻¹ s⁻¹.
With `COc1oc(=O)c2cc(NC(=O)Nc3ccccc3)ccc2c1Cl`, the kobs/[I] (second-order inactivation rate constant) in assay [4] is 49000 M⁻¹ s⁻¹. This compound also yielded a second-order inactivation rate constant (kobs/[I]) in assay [2] of 7300 M⁻¹ s⁻¹.
In assay [4], `COc1oc(=O)c2cc(NC(C)=O)ccc2c1Cl` displayed a kobs/[I] (second-order inactivation rate constant) of 30000 M⁻¹ s⁻¹. The same compound came in with a second-order inactivation rate constant (kobs/[I]) in assay [2] of 2300 M⁻¹ s⁻¹.
The corresponding values for `COc1oc(=O)c2cc(NC(=O)Cc3ccccc3)ccc2c1Cl` are 37000 M⁻¹ s⁻¹ and 2000 M⁻¹ s⁻¹.
`COc1oc(=O)c2cc(NC(=O)CC(c3ccccc3)c3ccccc3)ccc2c1Cl` showed a kobs/[I] (second-order inactivation rate constant) in assay [4] of 130000 M⁻¹ s⁻¹. The same compound registered a second-order inactivation rate constant (kobs/[I]) in assay [2] of 2400 M⁻¹ s⁻¹.
For `COc1oc(=O)c2cc(N=C=O)ccc2c1Cl`, in assay [5], the k obs / 1 was found to be 9200 M⁻¹ s⁻¹. For the same compound, the second-order inactivation rate constant (kobs/[I]) in assay [2] was 650 M⁻¹ s⁻¹. This compound had a [I] in assay [3] of 8.3 µM.
On to `COc1oc(=O)c2cc(NC(=O)C(F)(F)C(F)(F)C(F)(F)F)ccc2c1Cl`, for which, in assay [4], the kobs/[I] (second-order inactivation rate constant) came out at 47000 M⁻¹ s⁻¹. In addition, the second-order inactivation rate constant (kobs/[I]) in assay [2] came out at 1100 M⁻¹ s⁻¹.
Regarding `COc1oc(=O)c2cc(NC(=O)CC(CC(=O)O)c3ccccc3)ccc2c1Cl` (centres undefined), in assay [4], the kobs/[I] (second-order inactivation rate constant) amounted to 66000 M⁻¹ s⁻¹. Also, in assay [2], the second-order inactivation rate constant (kobs/[I]) was determined as 100 M⁻¹ s⁻¹.
The compound `COC(=O)Nc1cccc(C(=O)Nc2ccc3c(Cl)c(OC)oc(=O)c3c2)c1` had a kobs/[I] (second-order inactivation rate constant) in assay [4] of 100000 M⁻¹ s⁻¹. The compound further had a second-order inactivation rate constant (kobs/[I]) in assay [2] of 2500 M⁻¹ s⁻¹.
`COc1oc(=O)c2cc(NC(=O)C(Cc3ccccc3)NS(=O)(=O)c3ccc(C)cc3)ccc2c1Cl` (centres undefined) registered a kobs/[I] (second-order inactivation rate constant) in assay [4] of 200000 M⁻¹ s⁻¹. In assay [2], this compound yielded a second-order inactivation rate constant (kobs/[I]) of 6500 M⁻¹ s⁻¹.
`COc1oc(=O)c2cc(NC(=O)CCc3ccccc3)ccc2c1Cl` yielded a kobs/[I] (second-order inactivation rate constant) in assay [4] of 66000 M⁻¹ s⁻¹. In addition, the second-order inactivation rate constant (kobs/[I]) in assay [2] stood at 3100 M⁻¹ s⁻¹.
As to `COC(=O)CCC(=O)Nc1ccc2c(Cl)c(OC)oc(=O)c2c1`, the kobs/[I] (second-order inactivation rate constant) in assay [4] came out at 43000 M⁻¹ s⁻¹. The second-order inactivation rate constant (kobs/[I]) in assay [2] stood at 2200 M⁻¹ s⁻¹.
On to `COc1oc(=O)c2cc(NC(=O)CCCC(=O)O)ccc2c1Cl`, for which, in assay [4], the kobs/[I] (second-order inactivation rate constant) came out at 51000 M⁻¹ s⁻¹. Further, the second-order inactivation rate constant (kobs/[I]) in assay [2] was 900 M⁻¹ s⁻¹.
Take `COc1oc(=O)c2cc(NC(=O)C(C)NS(=O)(=O)c3ccc(C)cc3)ccc2c1Cl` (centres undefined): in assay [4], the kobs/[I] (second-order inactivation rate constant) was found to be 55000 M⁻¹ s⁻¹. The second-order inactivation rate constant (kobs/[I]) in assay [2] stood at 2500 M⁻¹ s⁻¹.
The corresponding values for `COc1oc(=O)c2cc(NC(=O)C(NS(=O)(=O)c3ccc(C)cc3)c3ccccc3)ccc2c1Cl` (centres undefined) are 84000 M⁻¹ s⁻¹ and 1500 M⁻¹ s⁻¹.
On the same counts, the results for `CCOC(=O)Nc1ccc2c(Cl)c(OC)oc(=O)c2c1` are 47000 M⁻¹ s⁻¹ and 2000 M⁻¹ s⁻¹.
For the compound `COc1oc(=O)c2cc(NC(=O)C(NS(=O)(=O)c3ccc(C)cc3)C(C)C)ccc2c1Cl` (centres undefined), the kobs/[I] (second-order inactivation rate constant) in assay [4] came to 36000 M⁻¹ s⁻¹. Also, in assay [2], the second-order inactivation rate constant (kobs/[I]) is 1300 M⁻¹ s⁻¹.
Regarding `COc1oc(=O)c2cc(NC(=O)N(CCc3ccccc3)Cc3ccccc3)ccc2c1Cl`, in assay [4], the kobs/[I] (second-order inactivation rate constant) was determined as 12000 M⁻¹ s⁻¹. Also, the second-order inactivation rate constant (kobs/[I]) in assay [2] turned out to be 17 M⁻¹ s⁻¹.
`COc1oc(=O)c2cc(NC(=O)CCC(=O)O)ccc2c1Cl` displayed a kobs/[I] (second-order inactivation rate constant) in assay [4] of 9500 M⁻¹ s⁻¹. In assay [2], the second-order inactivation rate constant (kobs/[I]) was 900 M⁻¹ s⁻¹.
On to `COC(=O)c1ccccc1C(=O)Nc1ccc2c(Cl)c(OC)oc(=O)c2c1`, for which the second-order inactivation rate constant (kobs/[I]) in assay [2] amounted to 7100 M⁻¹ s⁻¹.
The compound `COc1oc(=O)c2cc(NC(=O)C(c3ccccc3)c3ccccc3)ccc2c1Cl` registered a kobs/[I] (second-order inactivation rate constant) in assay [4] of 52000 M⁻¹ s⁻¹. Besides, the second-order inactivation rate constant (kobs/[I]) in assay [2] turned out to be 20 M⁻¹ s⁻¹.

(Values after ChEMBL document CHEMBL1125411, “Effect of the 7-amino substituent on the inhibitory potency of mechanism-based isocoumarin inhibitors for porcine pancreatic and human neutrophil elastases: a 1.85-A X-ray structure of the complex between porcine pancreatic elastase and 7-[(N-tosylphenylalanyl)amino]-4-chloro-3- methoxyisocoumarin” (J Med Chem, 1992).)
